Rows were chosen to be rich in hits. Some 3.6% of all compounds tested hit in one or more screens of this group.
NR3A LBD binder = modulates the human NR3A ligand-binding domain; NR3A LBD differential scanning fluorimetry, Tm shift; 0% = protein alone, 100% = glycine-bound protein; Tm shift relative to glycine control, % at 25 µM; AID 1259313; 340,000 compounds, 2.5% hits;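 active = melting temperature shift of at least 10% of the positive control shift, at one fixed dose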
SENP1 inh = inhibitors of human SENP1 SUMO protease catalytic domain | Q9P0U3 | inhibition, % at 10 µM | 360,000 compounds, 0.21% hits | AID 624204 | recombinant SENP1 catalytic domain, CyPet-SUMO1-YPet FRET cleavage;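 active = inhibition at least 30% at 10 µM, raw YFP signal under a set limit, fluorescence ratio 0.5 to 1.5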;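 note: 0% = enzyme with DMSO and 100% = no enzyme wells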
Target sequence (Q9P0U3 419-644 limits assumed): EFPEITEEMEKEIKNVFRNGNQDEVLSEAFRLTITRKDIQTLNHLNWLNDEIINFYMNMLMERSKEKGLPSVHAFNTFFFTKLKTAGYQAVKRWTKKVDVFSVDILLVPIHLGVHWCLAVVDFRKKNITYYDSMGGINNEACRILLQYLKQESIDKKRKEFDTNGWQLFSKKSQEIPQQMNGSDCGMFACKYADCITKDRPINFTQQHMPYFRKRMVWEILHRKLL
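Test system: human SENP1 catalytic domain; medium: Tris pH 8 buffer plus EDTA, NaCl, BME, BSA, NP40, catalase; incubation: 50 min reaction at room temperature; technique: FRET, CFP and YFP emission; controls: no-enzyme low control and enzyme-plus-DMSO high control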
NadD inh = NadD (S. aureus) enzyme inhibition; purified NadD enzyme, colorimetric absorbance read-out; 360,000 compounds, 0.78% hits; inhibition, % at 20 µM; in the data active = inhibition above about 26%
ATG4B inh = inhibitors of human ATG4B cysteine protease; Q9Y4P1; ATG4B cleavage of LC3-PLA2, NBD-HPC fluorescence, 1 h; inhibition, % at 8.33 µM; 340,000 compounds, 0.51% hits; AID 504462; in the data active = inhibition above about 40%
Target sequence (Q9Y4P1 whole entry, looked up): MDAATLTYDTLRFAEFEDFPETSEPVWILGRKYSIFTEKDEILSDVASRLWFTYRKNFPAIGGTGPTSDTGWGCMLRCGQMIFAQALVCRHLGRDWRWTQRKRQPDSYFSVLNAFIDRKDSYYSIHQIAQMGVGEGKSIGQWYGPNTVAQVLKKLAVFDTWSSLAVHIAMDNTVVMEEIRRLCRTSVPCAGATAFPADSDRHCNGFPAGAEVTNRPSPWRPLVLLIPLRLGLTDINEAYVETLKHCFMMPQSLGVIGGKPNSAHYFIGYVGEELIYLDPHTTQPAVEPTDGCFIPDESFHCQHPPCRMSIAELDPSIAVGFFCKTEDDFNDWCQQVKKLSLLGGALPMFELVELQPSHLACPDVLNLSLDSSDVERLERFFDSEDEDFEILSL
UCH37 DUB inh = inhibitors of human deubiquitinating enzyme UCH37. Q9Y5K5. purified proteasome/UCH37, Ub-AMC cleavage fluorescence. inhibition, % (test concentration not listed). 330,000 compounds, 0.33% hits. AID 588478;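 active = mean inhibition over replicate wells above about 20%, limit read from the data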;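 note: 0% = compound-free wells with enzyme and 100% = wells lacking proteasome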
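Reagent: Ub-AMC substrate; assay system: Proteasome-associated human UCH37 deubiquitinase; controls: no-proteasome and no-compound wells; read-out: % inhibition of Ub-AMC cleavage fluorescence; timing: 30 min preincubation with enzyme, 25 min cleavage at room temperature; signal: AMC fluorescence from Ub-AMC cleavage, excitation 355 nm, emission 460 nm; buffer or medium: Tris-HCl pH 7.4 plus ovalbumin, ATP-MgCl2, DTT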
* marks the source's active call; other numbers are inactive results; x = no result given.

SMILES	NR3A LBD binder	SENP1 inh	NadD inh	ATG4B inh	UCH37 DUB inh
Cc1ccc(NC(=O)C(C)Sc2nc(=O)cc(N)n2-c2ccccc2)cc1 (stereo not drawn)	-2.1	-1.4	5.6	-14.7	3.0
CC(=NNc1ccc(C(F)(F)F)cc1[N+](=O)[O-])C1CC1	x	x	x	x	2.1
O=C(Cc1ccc([N+](=O)[O-])cc1)NN=Cc1cccs1	x	x	x	x	3.8
Cc1cccc(-n2nc3c(c2NC(=O)c2ccc(S(=O)(=O)N4CCOCC4)cc2)CSC3)c1C	-0.9	1.5	7.1	-3.4	x
CC(C)C(=O)Nc1ccc(NC(=O)c2ccc(COc3ccccc3)cc2)cc1	16.3*	0.2	-0.1	2.0	-1.1
O=C(CSc1ncnc2[nH]ncc12)Nc1nc(-c2ccc(F)c(F)c2)cs1	20.2*	0.1	0.2	0.6	-2.1
Cc1ccccc1-n1c(=C(C#N)C(=O)Nc2ccccc2)sc(=Cc2ccco2)c1=O	x	x	x	x	2.7
O=C(CSc1nc2ccccc2o1)N1c2ccccc2Sc2ccc(C(F)(F)F)cc21	11.9*	2.7	2.6	8.6	2.1
CC(=O)Nc1ccc(-c2csc(Nc3ccc(S(N)(=O)=O)cc3)n2)cc1	-3.7	0.2	4.6	-2.7	3.5
COc1cc(C=NNC(=O)c2cccc(C)c2)ccc1OCC(=O)Nc1ccccc1	x	x	x	x	3.9
Oc1ccccc1-c1n[nH]c(-c2ccccc2O)n1	22.7*	0.9	-0.2	-0.5	x
Cc1ccc(/C=C2/SC(=S)N(CCCC(=O)Nc3ccc(O)cc3)C2=O)cc1	6.7	1.8	2.1	1.9	2.4
CC(=NNC(=O)C1=NNC(=O)C1C)c1cccs1 (stereo not drawn)	x	x	x	x	6.7
CN(C(=O)c1ccc(NC(=O)Cc2cccc(NC(=O)C3CCCN(C(=O)CCc4ccccc4)C3)c2)cc1)C1CCCC1 (stereo not drawn)	22.4*	-2.8	11.4	-17.4	-0.3
O=C(NC1CC1)C1=C[C@@H](C2CC2)C[C@@H](OCCCCO)O1	0.6	-1.2	-2.7	-2.4	23.4*
CC(=O)Oc1ccc([C@@H]2COc3c(ccc4c3C=CC(C)(C)O4)C2)c(OC(C)=O)c1	-1.8	0.5	-1.1	-9.0	-0.2
COc1ccc(O)c(C=NNc2nc(Nc3ccccc3)nc(-n3nc(C)cc3C)n2)c1	x	x	x	x	2.4
O=C(NN=Cc1c(Cl)nc2ccccn2c1=O)c1cccnc1	x	x	x	x	-12.8
N=C1/C(=C\c2ccc(-c3cccc(C(=O)O)c3)o2)C(=O)N=C2SC=C(c3ccccc3)N12	2.8	-34.0	48.8*	20.5	14.9
O=[N+]([O-])c1ccccc1S(=O)(=O)Nc1cccc(-c2ccc(N3CCCC3)nn2)c1	-20.0	1.7	15.4	5.1	3.1
CSc1ccc(/C=N/NC(=O)CNc2cccc3ccccc23)cc1	19.4*	-39.5	18.4	-6.7	x
O=C(N/N=C/c1ccc(O)cc1)c1ccc(NC(=O)c2ccccc2Br)cc1	17.6*	-0.2	5.3	-6.6	x
COc1ccccc1NS(=O)(=O)c1cc([N+](=O)[O-])ccc1NN=Cc1c(C)[nH]c2ccccc12	x	x	x	x	5.9
O=[N+]([O-])c1cc(Br)c(O)c(C=NNc2nc3ccccc3s2)c1	x	x	x	x	3.3
CCCOc1ccc(/C=N/Nc2ccc(C(=O)O)cc2)c(OCCC)c1	20.8*	-13.3	7.4	9.2	x
SMILES	NR3A LBD binder	SENP1 inh	NadD inh	ATG4B inh	UCH37 DUB inh
CCC(=NNC(=O)c1ccc2c(c1)OCO2)C12CC3CC(CC(C3)C1)C2	x	x	x	x	1.3
CC(=O)Nc1ccc2nc(NC(=O)COc3ccccc3Cl)sc2c1	19.9*	0.2	1.3	-12.3	-1.8
Cc1ccc(CNC(=O)CSc2ccc(-c3cccs3)nn2)cc1	-2.4	3.6	-2.3	-4.2	5.3
CC1=NN(c2ccccc2)C(=O)/C1=C\N(O)c1ccccc1	0.9	3.3	-2.0	5.3	12.5
O=C1CC(N(Cc2cccs2)C(=O)Nc2ccccc2)C(=O)N1c1ccc(Cl)cc1 (stereo not drawn)	14.0*	0.9	-8.6	-7.0	6.2
O=C1C2C3C=CC(C4CC34)C2C(=O)N1N=Cc1ccc([N+](=O)[O-])o1 (stereo not drawn)	x	x	x	x	7.8
CCCCCC(=O)NN=C(C)c1ccccn1	x	x	x	x	0.7
CC(=O)Nc1ccc(NC(=O)Nc2cc(C)cc(C)c2)cc1	29.2*	-2.8	-1.9	-3.1	3.0
CC(CC(=O)Nc1ccc(C)c(Cl)c1)=NNC(=O)c1ccccn1	x	x	x	x	0.6
CN1/C(=C\C(=O)c2cccnc2)C(C)(C)c2ccccc21	-1.0	-25.8	-4.3	-8.7	0.4
CC(C)CN1C(=S)SC(C)(C)C1n1oc(=O)n(-c2ccccc2)c1=O (stereo not drawn)	-4.0	3.0	-1.9	-13.7	4.1
Cc1ccc(OCC(=O)NN=C/C=C/c2ccco2)cc1	x	x	x	x	4.2
COc1ccccc1N(CC(=O)NN=Cc1ccccc1C(=O)O)S(C)(=O)=O	x	x	x	x	5.6
COc1cc(C=NNc2cc(C)nc(NS(=O)(=O)c3ccc(C)cc3)n2)ccc1O	x	x	x	x	-3.4
O=S(=O)(Nc1ccccc1)c1ccc(-c2csnn2)cc1	-2.5	2.2	-4.0	3.0	4.1
CNC(=S)NN=Cc1ccccc1OCC(=O)O	x	x	x	x	7.4
Nc1ccc2c(c1)Cc1cc(Cl)c(Cl)cc1-2	15.2*	-7.0	9.4	4.9	-1.1
COc1cc(C=N/N=C2/NC(=O)C(Cc3ccccc3)S2)ccc1O (stereo not drawn)	x	x	x	x	7.5
O=C(NN1C(=O)/C(=C/C=C/c2ccco2)SC1=S)c1ccccc1O	8.7	-14.4	40.4*	69.6*	8.1
O=C(Nc1nc(-c2ccc(Cl)s2)cs1)c1cccs1	16.9*	-33.5	0.6	35.0	-11.7
O=C(CS(=O)(=O)c1c[nH]c2ccccc12)Nc1ccc(F)cc1	13.4*	-0.2	0.7	-5.6	x
COc1ccc(-c2n[nH]c(C)c2-c2ccc(Cl)cc2)c(O)c1	10.4*	-1.8	-2.5	1.2	1.4
CS(=O)(=O)c1ccc2nc(NC(=O)Nc3ccc(Cl)cc3)sc2c1	27.6*	0.6	11.6	0.6	2.4
CCN(CC)c1ccc(/C=N/NC(=O)Cc2nnc(NC(=O)Nc3ccccc3)s2)cc1	-2.4	-47.0	47.9*	-2.3	x
CC(=NNC(=O)c1ccco1)c1cccc(NC(=O)c2ccc(C)o2)c1	x	x	x	x	2.5
SMILES	NR3A LBD binder	SENP1 inh	NadD inh	ATG4B inh	UCH37 DUB inh
Cc1ccc(C(=O)Oc2ccc([N+](=O)[O-])cc2)cc1S(=O)(=O)N1CCCCCC1	12.7*	-1.0	-6.3	3.3	2.5
OC12CCCCC1C(c1ccc3c(c1)OCO3)N(Cc1ccc(F)cc1)CC2 (stereo not drawn)	-3.5	-0.4	-4.4	-13.5	29.2*
COc1ccc(Br)cc1CNC(=O)C1CCCN(S(=O)(=O)N2CCC(C)CC2)C1 (stereo not drawn)	x	3.8	-6.4	x	x
CC(C)(O)c1ccc2c(c1)CCC1C(C)(C(=O)O)CCCC21C (stereo not drawn)	-3.1	-1.1	-4.9	-7.8	-1.9
O=C(CNC(=O)c1ccncc1)NN=Cc1ccccc1[N+](=O)[O-]	x	x	x	x	3.6
Nc1ccc(C(=O)N/N=C\c2cc(N=Nc3cccc4ccccc34)ccc2O)cc1	8.0	-0.8	41.1*	9.1	x

Screening data (PubChem BioAssay)
